Consider 3 molecules from ChEMBL document CHEMBL3259739, “Synthesis and structure-activity relationship of trisubstituted thiazoles as Cdc7 kinase inhibitors” (Eur J Med Chem, 2014).

Series [1] is described as follows: Intrinsic clearance in human liver microsomes at 1 uM after 30 mins by reverse phase HPLC analysis in presence of NADPH. Type of series: ADME. As to conditions: read-out: CLH. The method, boiled down:
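Reactions were stopped with MeCN after 0 or 30 min. Samples were analysed by reverse-phase HPLC–tandem MS to give intrinsic clearance (µl/min/mg).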

Series [2] concerns the target T1, Mitogen-activated protein kinase kinase kinase 19 (Homo sapiens) (UniProt Q56UN5).
T1 sequence (whole entry): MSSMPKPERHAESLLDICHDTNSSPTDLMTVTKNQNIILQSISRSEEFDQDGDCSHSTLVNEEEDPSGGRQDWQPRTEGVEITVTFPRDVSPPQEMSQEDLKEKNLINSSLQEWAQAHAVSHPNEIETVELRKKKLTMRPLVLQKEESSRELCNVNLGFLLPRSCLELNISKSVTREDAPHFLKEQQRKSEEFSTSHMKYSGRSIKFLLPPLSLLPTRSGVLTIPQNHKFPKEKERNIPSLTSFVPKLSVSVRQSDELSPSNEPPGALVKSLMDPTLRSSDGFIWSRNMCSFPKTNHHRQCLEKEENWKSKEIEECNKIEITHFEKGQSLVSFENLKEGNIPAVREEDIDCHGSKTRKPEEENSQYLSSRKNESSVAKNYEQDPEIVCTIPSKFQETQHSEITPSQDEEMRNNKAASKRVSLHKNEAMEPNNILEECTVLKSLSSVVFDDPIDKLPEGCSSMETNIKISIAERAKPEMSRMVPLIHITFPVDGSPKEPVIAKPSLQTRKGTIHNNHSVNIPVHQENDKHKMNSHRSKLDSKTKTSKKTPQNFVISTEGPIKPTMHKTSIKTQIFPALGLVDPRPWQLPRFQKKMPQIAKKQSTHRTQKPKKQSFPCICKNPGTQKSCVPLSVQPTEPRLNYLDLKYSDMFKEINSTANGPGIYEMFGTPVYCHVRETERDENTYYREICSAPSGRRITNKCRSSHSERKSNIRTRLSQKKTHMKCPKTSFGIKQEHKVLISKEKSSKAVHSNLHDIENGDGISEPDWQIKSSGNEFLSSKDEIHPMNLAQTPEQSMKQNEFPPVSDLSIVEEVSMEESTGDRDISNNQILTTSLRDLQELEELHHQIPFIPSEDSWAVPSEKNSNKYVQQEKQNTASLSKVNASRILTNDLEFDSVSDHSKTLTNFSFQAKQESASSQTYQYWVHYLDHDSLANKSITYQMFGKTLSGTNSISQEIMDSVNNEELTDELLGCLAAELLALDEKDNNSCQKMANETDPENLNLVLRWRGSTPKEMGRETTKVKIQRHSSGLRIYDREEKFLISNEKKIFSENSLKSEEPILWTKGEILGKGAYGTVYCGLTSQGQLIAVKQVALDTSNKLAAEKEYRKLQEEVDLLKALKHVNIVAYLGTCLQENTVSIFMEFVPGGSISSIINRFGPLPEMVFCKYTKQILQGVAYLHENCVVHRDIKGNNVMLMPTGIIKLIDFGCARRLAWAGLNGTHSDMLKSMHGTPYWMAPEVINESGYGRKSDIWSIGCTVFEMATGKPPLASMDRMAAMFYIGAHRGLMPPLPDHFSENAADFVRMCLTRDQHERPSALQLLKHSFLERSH
Nature of the series: Inhibition of YSK4 (unknown origin) at 1 uM relative to control. The following applies: values are per cent of control. The method, boiled down:
(§1)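 KinomeSCAN competitive binding panel of 100 kinases; compounds tested at 1 µM in duplicate; read-out is percent […] control.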

In series [3] the target is Proto-oncogene tyrosine-protein kinase Src (Homo sapiens) (UniProt P12931). Nature of the series: Inhibition of SRC (unknown origin) at 1 uM relative to control. As to conditions: values are per cent of control. The method, boiled down: as §1
Chain of Proto-oncogene tyrosine-protein kinase Src (Homo sapiens) (P12931 2-536 limits assumed): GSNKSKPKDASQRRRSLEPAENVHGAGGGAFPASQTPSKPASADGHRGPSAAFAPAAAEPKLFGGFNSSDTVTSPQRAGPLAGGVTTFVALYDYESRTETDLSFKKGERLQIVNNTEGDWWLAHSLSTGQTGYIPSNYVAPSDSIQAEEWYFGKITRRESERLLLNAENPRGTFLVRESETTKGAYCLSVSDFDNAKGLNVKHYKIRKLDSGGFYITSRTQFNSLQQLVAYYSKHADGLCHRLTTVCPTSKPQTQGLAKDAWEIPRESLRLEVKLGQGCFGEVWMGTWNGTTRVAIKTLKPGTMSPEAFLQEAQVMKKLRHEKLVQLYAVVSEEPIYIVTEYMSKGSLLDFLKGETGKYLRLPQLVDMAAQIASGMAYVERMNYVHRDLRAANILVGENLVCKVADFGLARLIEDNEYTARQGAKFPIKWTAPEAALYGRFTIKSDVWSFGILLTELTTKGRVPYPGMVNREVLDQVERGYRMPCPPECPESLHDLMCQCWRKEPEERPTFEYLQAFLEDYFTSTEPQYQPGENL
In series [4] the target is Protein-tyrosine kinase 6 (Homo sapiens) (UniProt Q13882). Nature of the series: Inhibition of BRK (unknown origin) at 1 uM relative to control; values are per cent of control.
Chain of Protein-tyrosine kinase 6 (Homo sapiens) (Q13882 whole entry, looked up): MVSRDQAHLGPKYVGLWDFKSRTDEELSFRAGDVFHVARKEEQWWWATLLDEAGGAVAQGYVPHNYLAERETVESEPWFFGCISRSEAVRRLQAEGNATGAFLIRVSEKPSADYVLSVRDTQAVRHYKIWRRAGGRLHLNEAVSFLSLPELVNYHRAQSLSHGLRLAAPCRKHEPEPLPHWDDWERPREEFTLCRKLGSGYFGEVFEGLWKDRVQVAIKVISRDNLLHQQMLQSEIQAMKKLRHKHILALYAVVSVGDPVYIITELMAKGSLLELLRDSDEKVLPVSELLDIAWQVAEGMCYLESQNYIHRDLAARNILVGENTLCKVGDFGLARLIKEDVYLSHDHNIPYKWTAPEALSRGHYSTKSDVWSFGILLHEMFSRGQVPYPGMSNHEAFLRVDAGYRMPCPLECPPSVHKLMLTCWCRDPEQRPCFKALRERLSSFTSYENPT
In series [5] the target is T2, Rhodopsin kinase GRK1 (Homo sapiens) (UniProt Q15835).
T2 sequence (whole entry): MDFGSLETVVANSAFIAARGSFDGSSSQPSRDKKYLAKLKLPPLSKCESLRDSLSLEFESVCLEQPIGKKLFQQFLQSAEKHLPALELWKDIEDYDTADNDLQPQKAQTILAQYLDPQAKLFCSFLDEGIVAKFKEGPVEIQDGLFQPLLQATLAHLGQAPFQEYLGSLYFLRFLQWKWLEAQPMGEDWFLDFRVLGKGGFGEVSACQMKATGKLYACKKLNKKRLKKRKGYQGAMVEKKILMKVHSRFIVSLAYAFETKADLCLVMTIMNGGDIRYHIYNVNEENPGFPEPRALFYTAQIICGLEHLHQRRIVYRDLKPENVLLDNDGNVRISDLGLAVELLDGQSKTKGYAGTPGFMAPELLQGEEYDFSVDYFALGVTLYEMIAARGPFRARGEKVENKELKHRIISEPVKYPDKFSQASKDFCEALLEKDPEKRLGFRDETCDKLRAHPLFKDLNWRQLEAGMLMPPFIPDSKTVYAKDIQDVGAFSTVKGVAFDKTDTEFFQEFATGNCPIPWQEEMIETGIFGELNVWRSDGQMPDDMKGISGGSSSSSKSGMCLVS
Nature of the series: Inhibition of GRK1 (unknown origin) at 1 uM relative to control; values are per cent of control.

The target in series [6] is Fibroblast growth factor receptor 1 (Homo sapiens) (UniProt P11362). Nature of the series: Inhibition of FGFR1 (unknown origin) at 1 uM relative to control; values are per cent of control.
Chain of Fibroblast growth factor receptor 1 (Homo sapiens) (P11362 22-822 limits assumed): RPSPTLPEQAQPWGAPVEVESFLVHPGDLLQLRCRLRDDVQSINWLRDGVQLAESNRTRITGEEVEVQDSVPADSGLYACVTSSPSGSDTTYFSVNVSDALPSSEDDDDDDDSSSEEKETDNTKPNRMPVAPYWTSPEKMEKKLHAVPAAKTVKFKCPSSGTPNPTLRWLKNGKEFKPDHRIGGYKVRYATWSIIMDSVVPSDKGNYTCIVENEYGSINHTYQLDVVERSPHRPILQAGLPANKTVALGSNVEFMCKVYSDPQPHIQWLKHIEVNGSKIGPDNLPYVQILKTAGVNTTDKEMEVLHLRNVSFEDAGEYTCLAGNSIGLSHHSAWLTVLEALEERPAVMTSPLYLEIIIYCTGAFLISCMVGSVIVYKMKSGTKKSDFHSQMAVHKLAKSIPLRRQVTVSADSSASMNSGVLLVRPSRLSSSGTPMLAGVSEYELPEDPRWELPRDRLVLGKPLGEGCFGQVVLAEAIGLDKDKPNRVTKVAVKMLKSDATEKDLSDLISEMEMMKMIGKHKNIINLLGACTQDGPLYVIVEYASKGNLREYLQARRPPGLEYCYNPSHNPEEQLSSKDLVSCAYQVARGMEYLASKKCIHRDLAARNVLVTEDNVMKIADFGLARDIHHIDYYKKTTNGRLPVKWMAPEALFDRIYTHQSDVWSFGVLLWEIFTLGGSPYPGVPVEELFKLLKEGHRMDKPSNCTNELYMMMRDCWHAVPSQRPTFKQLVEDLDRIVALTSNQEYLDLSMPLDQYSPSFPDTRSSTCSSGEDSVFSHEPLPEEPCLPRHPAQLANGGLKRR
Series [7] concerns the target T3, Interleukin-1 receptor-associated kinase 4 (Homo sapiens) (UniProt Q9NWZ3).
T3 sequence (whole entry): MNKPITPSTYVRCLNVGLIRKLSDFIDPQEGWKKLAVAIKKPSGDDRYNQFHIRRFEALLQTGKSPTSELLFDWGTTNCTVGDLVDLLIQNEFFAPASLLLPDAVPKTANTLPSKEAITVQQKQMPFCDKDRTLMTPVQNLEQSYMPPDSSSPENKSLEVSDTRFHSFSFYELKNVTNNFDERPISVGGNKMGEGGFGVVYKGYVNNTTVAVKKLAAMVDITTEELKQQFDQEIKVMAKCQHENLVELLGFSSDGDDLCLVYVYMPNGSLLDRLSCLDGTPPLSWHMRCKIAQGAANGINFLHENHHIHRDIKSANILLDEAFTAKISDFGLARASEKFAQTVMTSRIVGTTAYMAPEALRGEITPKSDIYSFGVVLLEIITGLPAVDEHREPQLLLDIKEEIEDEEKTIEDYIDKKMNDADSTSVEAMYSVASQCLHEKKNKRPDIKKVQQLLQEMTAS
Nature of the series: Inhibition of IRAK4 (unknown origin) at 1 uM relative to control; values are per cent of control.

Series [8] deals with LIM domain kinase 1 (Homo sapiens) (UniProt P53667). Nature of the series: Inhibition of LIMK1 (unknown origin) at 1 uM relative to control; values are per cent of control.
Chain of LIM domain kinase 1 (Homo sapiens) (P53667 whole entry, looked up, the tested form may be a part): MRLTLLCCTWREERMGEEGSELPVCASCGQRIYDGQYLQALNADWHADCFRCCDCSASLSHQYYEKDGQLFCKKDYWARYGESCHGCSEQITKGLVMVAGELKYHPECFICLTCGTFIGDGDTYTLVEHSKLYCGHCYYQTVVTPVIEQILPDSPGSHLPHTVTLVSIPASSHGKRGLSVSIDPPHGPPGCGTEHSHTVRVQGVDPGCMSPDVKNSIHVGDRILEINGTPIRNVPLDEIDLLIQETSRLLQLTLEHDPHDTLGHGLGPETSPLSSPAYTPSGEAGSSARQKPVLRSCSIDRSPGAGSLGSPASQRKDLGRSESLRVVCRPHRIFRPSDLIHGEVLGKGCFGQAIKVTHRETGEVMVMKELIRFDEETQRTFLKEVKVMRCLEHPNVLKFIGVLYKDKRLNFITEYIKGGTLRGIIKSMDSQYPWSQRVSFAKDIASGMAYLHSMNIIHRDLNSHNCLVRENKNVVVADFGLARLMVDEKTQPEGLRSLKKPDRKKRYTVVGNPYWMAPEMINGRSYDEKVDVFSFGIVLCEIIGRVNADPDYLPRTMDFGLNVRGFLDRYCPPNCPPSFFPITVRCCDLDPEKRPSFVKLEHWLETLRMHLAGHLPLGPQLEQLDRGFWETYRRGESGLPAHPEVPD

The term residual activity denotes what remains of the control signal, in per cent. Read a low residual activity as little activity left.

Turning to `CCOC(=O)c1sc(-c2ccncc2)nc1O`, the microsomal CLint at 1 µM in series [1] was 17 µL/min/mg. The residual binding, % of control in series [2] is 97%; in series [3], 81%. Besides, the residual activity was determined as 94% in series [4]; 99% in series [5]; 89% in series [6]; 100% in series [7]; 100% in series [8].

Take `NC(=O)c1sc(-c2ccnc(N)n2)nc1-c1ccc(Cl)cc1Cl`: in series [1], the microsomal CLint at 1 µM amounted to 19 µL/min/mg. Besides, the residual binding, % of control in series [2] is 41%; in series [3], 100%. The residual activity in series [4] worked out at 68%; in series [5], 75%; in series [6] it was 87%; in series [7] it was 91%; in series [8], 100%.

As for `COc1ccc(-c2nc(-c3ccnc(N)n3)sc2C(N)=O)c(Cl)c1`, the microsomal CLint at 1 µM in series [1] is 43 µL/min/mg. The residual binding, % of control in series [2] was 34%; in series [3], 100%. Besides, the residual activity turned out to be 80% in series [4]; 100% in series [5]; 100% in series [6]; 100% in series [7]; 78% in series [8].
